Assay outcomes deposited in PubChem BioAssay by several laboratories.
Most compounds without a hit are left out; they make up all but 2.5% or so of the library.
MC4R antagonist: MC4R antagonists of cAMP signaling, primary screen, cell-based, TR-FRET, antagonist arm of biased-ligand search; inhibition, % at 6.5 µM; AID 540295, 2011; MC4R-expressing cells, MTII-stimulated cAMP, LANCE TR-FRET; 360,000 tested, 0.48% active;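 active = inhibition above its plate's cutoff, the mean of tested wells on that plate plus 3 SD, cut at about 29% in these data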
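System: U2OS cells stably expressing human melanocortin 4 receptor (MC4R). Reagent: Melanotan II challenge after compound preincubation. Doses: 6.5 µM. Times: 30-min compound, 1-h challenge, 1-h detection, room temperature. Measured by: TR-FRET with Eu-cAMP and labeled anti-cAMP, 671 nm. Replicates: singlicate.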
MC4R barr agon: MC4R agonists recruiting beta-arrestin, primary screen, cell-based, luminescence, agonist arm of biased-ligand search; Melanocortin receptor 4 (Homo sapiens), P32245; U2OS MC4R beta-arrestin complementation; percent of melanotan II response, DMSO zero; activation, % at 8.9 µM; 360,000 tested, 0.98% active; AID 540308, 2011;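 active = activation above a per-plate cutoff, the mean activation of sample wells on that plate plus 3 SD, cut at about 8% in these data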
Tb MetRS inh: T. brucei MetRS inhibitors, primary screen, biochemical, luminescence; purified T. brucei MetRS, ATP depletion, Kinase-Glo luminescence; AID 624268, 2012; inhibition, % at 11.9 µM; methionyl-tRNA synthetase (Trypanosoma brucei brucei); 360,000 tested, 0.4% active;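 active = inhibition above a per-plate cutoff of the control wells' mean inhibition plus 3 SD, cut at about 5.5% in these data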
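Material: parasite MetRS enzyme / Replication: singlicate, one well per compound / Signal: luminescence of leftover ATP / Schedule: 2 h aminoacylation at 25 °C after 15 min preincubation / Medium: HEPES-MgCl2-KCl buffer plus DTT, spermine, BSA, pyrophosphatase / Doses: 11.9 µM single point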
NLRP3 yeast inh: NALP3 inflammasome inhibitors in reconstituted yeast, primary screen, luminescence, uHTS; Yeast reconstituted NLRP3/ASC/caspase-1, beta-gal luminescence, 24 h; inhibition, % at 10 µM; 330,000 tested, 0.39% active;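 active = inhibition of 50% or more; inactive = inhibition below 50%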
NALP1 inh: NALP1 inflammasome inhibitors in reconstituted yeast, colorimetric, S. cerevisiae, triplicate retest. S. cerevisiae NALP1/ASC/caspase-1 growth, X-gal OD620, 72 h. inhibition, % at 10 µM. 280,000 tested, 0.61% active; in the data active = inhibition mostly above about 24%, no sharp cut-off; inactive = mostly below about 32%
A1 inh: caspase 3/7 activation in MEF A1-2A-BIM cells, primary screen, A1 inhibitor project, cell-based, luminescence, HTS | Caspase-Glo 3/7 luminescence, 3 h; percent of clofoctol response, vehicle zero | caspase activation, % (test concentration not listed) | 330,000 tested, 0.066% active | AID 2462, 2010;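 active = over half of replicate activation scores above 10%, or exactly half above 10 with the replicate mean above 10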
MC4R barr ag: MC4R beta-arrestin agonists, retest, confirmation, cell-based, luminescence, U2OS. shares compounds with MC4R barr agon. U2OS MC4R beta-arrestin recruitment; scaled DMSO 0%, Melanotan II 100%. activation, % at 8.9 µM. 2,400 tested, 31% active. AID 602192, 2012;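 active = mean activation across replicates above the hit cutoff set in the earlier primary screen, cut at about 8% in these data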
MOR-DOR barr ag: agonists of MOR-DOR heterodimerization, counter-screen for MC4R biased agonist project, cell-based, luminescence | U2OS PathHunter beta-arrestin, beta-gal luminescence; percent of deltorphin B response, DMSO zero | shares compounds with MC4R barr agon | activation, % at 9.2 µM | AID 602194, 2012 | 2,400 tested, 5.8% active;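 active = mean activation across replicates exceeds the hit threshold derived in the earlier primary screen, cut at about 18% in these data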
Target sequence (P35372 whole entry, looked up): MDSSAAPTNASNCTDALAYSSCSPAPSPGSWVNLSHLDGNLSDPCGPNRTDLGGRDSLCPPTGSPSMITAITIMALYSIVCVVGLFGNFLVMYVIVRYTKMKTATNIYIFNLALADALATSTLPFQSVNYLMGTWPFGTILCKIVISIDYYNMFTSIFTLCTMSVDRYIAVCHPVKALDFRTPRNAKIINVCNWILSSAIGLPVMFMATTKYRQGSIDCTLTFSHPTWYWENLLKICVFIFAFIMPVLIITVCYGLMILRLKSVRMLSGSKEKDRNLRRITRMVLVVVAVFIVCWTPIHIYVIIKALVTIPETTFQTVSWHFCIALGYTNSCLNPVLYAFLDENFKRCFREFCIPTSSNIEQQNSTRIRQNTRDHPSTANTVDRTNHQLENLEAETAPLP
Target sequence (P41143 whole entry, looked up): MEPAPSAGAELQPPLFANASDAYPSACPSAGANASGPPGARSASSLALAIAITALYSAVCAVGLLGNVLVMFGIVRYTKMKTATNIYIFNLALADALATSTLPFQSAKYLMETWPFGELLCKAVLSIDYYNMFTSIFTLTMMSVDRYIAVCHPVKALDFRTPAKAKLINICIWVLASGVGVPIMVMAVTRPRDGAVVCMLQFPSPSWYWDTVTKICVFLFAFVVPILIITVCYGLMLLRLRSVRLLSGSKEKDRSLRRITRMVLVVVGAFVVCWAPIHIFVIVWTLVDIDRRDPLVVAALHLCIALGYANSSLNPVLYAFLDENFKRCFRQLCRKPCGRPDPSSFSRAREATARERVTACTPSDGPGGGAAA
A number is an active result.

What do the screens show for `C#CCn1c(=NC(=O)c2cccs2)sc2cccc(OCC)c21`?
MC4R antagonist: inactive; MC4R barr agon: 23.9; Tb MetRS inh: inactive; NLRP3 yeast inh: inactive; NALP1 inh: inactive; A1 inh: inactive; MC4R barr ag: inactive; MOR-DOR barr ag: inactive

Results for Cn1c(CCNC(=O)c2ccco2)nc2cc(NC(=O)c3ccccc3Cl)ccc21 ?
MC4R antagonist: inactive; MC4R barr agon: inactive; Tb MetRS inh: inactive; NLRP3 yeast inh: inactive; NALP1 inh: inactive; A1 inh: inactive

What do the screens show for `COc1ccc(OCC(=O)Nc2cccc(-c3nc4ccccc4o3)c2)cc1`?
MC4R antagonist: inactive; MC4R barr agon: 19; Tb MetRS inh: inactive; NLRP3 yeast inh: inactive; NALP1 inh: inactive; A1 inh: inactive; MC4R barr ag: inactive; MOR-DOR barr ag: inactive

Results for CCCCCCCC(=O)N1CCN(c2cc3c(cc2F)c(=O)c(C(=O)O)cn3CC)CC1 ?
MC4R antagonist: inactive; MC4R barr agon: inactive; Tb MetRS inh: inactive; NLRP3 yeast inh: inactive; NALP1 inh: inactive; A1 inh: inactive

What do the screens show for `Cc1cccc2cc(COC(=O)c3cccs3)c(=O)[nH]c12`?
MC4R antagonist: inactive; MC4R barr agon: 23; Tb MetRS inh: inactive; NLRP3 yeast inh: inactive; NALP1 inh: inactive; A1 inh: inactive; MC4R barr ag: inactive; MOR-DOR barr ag: inactive

How did COc1ccc(NC(=O)c2sc3cc(C(F)(F)F)cnc3c2-c2cccs2)cc1 do in these assays?
MC4R antagonist: inactive; MC4R barr agon: 9.8; Tb MetRS inh: inactive; NLRP3 yeast inh: inactive; NALP1 inh: inactive; A1 inh: inconclusive; MC4R barr ag: inactive; MOR-DOR barr ag: inactive

How did COc1ccc2nc(-c3ccccc3)cc(C(=O)OCC(=O)N3CC(C)OC(C)C3)c2c1 (stereo not drawn) do in these assays?
MC4R antagonist: inactive; MC4R barr agon: inactive; Tb MetRS inh: inactive; NLRP3 yeast inh: inactive; A1 inh: inactive

What do the screens show for `CC(C)[C@H](NC(=O)Cc1ccccc1)C(=O)OCc1cc(=O)n2c(n1)sc1ccccc12`?
MC4R antagonist: inactive; MC4R barr agon: 14; Tb MetRS inh: inactive; NLRP3 yeast inh: inactive; NALP1 inh: inactive; A1 inh: inactive; MC4R barr ag: inactive; MOR-DOR barr ag: inactive

Results for CC1(c2cccc3ccccc23)OC(=O)c2ccccc21 (stereo not drawn) ?
MC4R antagonist: inactive; MC4R barr agon: inactive; Tb MetRS inh: inactive

Results for Cc1ccc(-c2nc(C)sc2CC(=O)OCC(=O)Nc2ccc(F)c(Cl)c2)cc1 ?
MC4R antagonist: inactive; MC4R barr agon: inactive; Tb MetRS inh: inactive; NLRP3 yeast inh: inactive; A1 inh: inactive

How did CCOC(=O)Cn1c(=NC(=O)c2cccs2)sc2cc(C(=O)OC)ccc21 do in these assays?
MC4R antagonist: inactive; MC4R barr agon: inactive; Tb MetRS inh: inactive; NLRP3 yeast inh: inactive; NALP1 inh: inactive; A1 inh: inactive

Results for COc1ccc(N2CCN(C(=O)NCc3ccc(OC)c(OC)c3)CC2)cc1 ?
MC4R antagonist: inactive; MC4R barr agon: inactive; Tb MetRS inh: inactive; NLRP3 yeast inh: inactive; NALP1 inh: inactive; A1 inh: inactive

What do the screens show for `CCCCn1c(N)c(N(Cc2ccccc2OC)C(=O)CSCC(=O)Nc2cccc(C)c2)c(=O)[nH]c1=O`?
MC4R antagonist: inactive; MC4R barr agon: inactive; Tb MetRS inh: inactive; NLRP3 yeast inh: inactive; NALP1 inh: inactive; A1 inh: inactive

What do the screens show for `O=C(Nc1ccc2nn(-c3ccccc3)nc2c1)c1cccs1`?
MC4R antagonist: inactive; MC4R barr agon: 10; Tb MetRS inh: inactive; NLRP3 yeast inh: inactive; NALP1 inh: inactive; A1 inh: inactive; MC4R barr ag: inactive; MOR-DOR barr ag: inactive

How did Cc1ccc(NC(=O)COC(=O)Cc2ccc(Br)cc2)cc1S(=O)(=O)N1CCOCC1 do in these assays?
MC4R antagonist: inactive; MC4R barr agon: inactive; Tb MetRS inh: inactive; NLRP3 yeast inh: inactive; A1 inh: inactive

Results for CCOC(=O)CCC(NC(=O)c1ccc(NCN2C(=O)c3ccccc3C2=O)cc1)C(=O)OCC (stereo not drawn) ?
MC4R antagonist: inactive; MC4R barr agon: inactive; Tb MetRS inh: inactive; NLRP3 yeast inh: inactive; NALP1 inh: inactive; A1 inh: inactive

What do the screens show for `COC(=O)c1sccc1NC(=O)Nc1ccc(Cl)c(Cl)c1`?
MC4R antagonist: inactive; MC4R barr agon: 13.0; Tb MetRS inh: inactive; NLRP3 yeast inh: inactive; NALP1 inh: inactive; A1 inh: inactive; MC4R barr ag: inactive; MOR-DOR barr ag: inactive

Results for CC1CCc2sc(C(=O)Nc3nnc(SCc4ccc(F)cc4)s3)cc2C1 (stereo not drawn) ?
MC4R antagonist: inactive; MC4R barr agon: 33; Tb MetRS inh: inactive; NLRP3 yeast inh: inactive; A1 inh: inactive; MC4R barr ag: 12; MOR-DOR barr ag: inactive

What do the screens show for `CCN(CC(=O)Nc1c(F)cccc1F)C(=O)c1ccc(-n2cncn2)c([N+](=O)[O-])c1`?
MC4R antagonist: inactive; MC4R barr agon: inactive; Tb MetRS inh: inactive; NLRP3 yeast inh: inactive; A1 inh: inactive

Results for Cc1ccc(CN2CCC(c3cc(-c4ccc(Cl)cc4)n[nH]3)CC2)cc1 ?
MC4R antagonist: inactive; MC4R barr agon: 10; Tb MetRS inh: inactive; NLRP3 yeast inh: inactive; NALP1 inh: 35; A1 inh: inactive; MC4R barr ag: 19; MOR-DOR barr ag: inactive

What do the screens show for `COc1cccc(CNC(=O)COC(=O)c2ccc(-c3ccc(O)cc3)cc2)c1`?
MC4R antagonist: inactive; MC4R barr agon: inactive; Tb MetRS inh: inactive

How did CCCCNC(=O)C[C@@H]1C[C@@]2(C(=O)OC)CCCCC=C2N(Cc2ccc3c(c2)OCO3)C1=O do in these assays?
Tb MetRS inh: inactive

How did CC(=O)Nc1nnc(SCC(=O)c2ccc3c(c2)Cc2ccccc2-3)s1 do in these assays?
MC4R antagonist: inactive; MC4R barr agon: 12; Tb MetRS inh: inactive; NLRP3 yeast inh: inactive; NALP1 inh: inactive; A1 inh: inactive; MC4R barr ag: inactive; MOR-DOR barr ag: inactive

How did COC(=O)c1ccc(CSc2nnc(NC(=O)c3cc4c(s3)CCCC4)s2)cc1 do in these assays?
MC4R antagonist: inactive; MC4R barr agon: 18; Tb MetRS inh: inactive; NLRP3 yeast inh: inactive; NALP1 inh: inactive; A1 inh: inactive; MC4R barr ag: inactive; MOR-DOR barr ag: inactive
